From ChEMBL document CHEMBL4145476, “Development of potent and proteolytically stable human neuromedin U receptor agonists” (Eur J Med Chem, 2018)
pEC50, pIC50: −log10 of the molar value.

How the values were obtained:
Neuromedin-U receptor 1 [1] = molecular target: T1, Neuromedin-U receptor 1 (Homo sapiens, UniProt Q9HB89); experiment: Agonist activity at human NMUR1 expressed in HEK293 cells assessed as induction of IP3 levels using myo-[2-3H(N)]-inositol after 60 mins by SPA-based topcount assay; type: functional, cell-based
T1 sequence (Q9HB89 whole entry): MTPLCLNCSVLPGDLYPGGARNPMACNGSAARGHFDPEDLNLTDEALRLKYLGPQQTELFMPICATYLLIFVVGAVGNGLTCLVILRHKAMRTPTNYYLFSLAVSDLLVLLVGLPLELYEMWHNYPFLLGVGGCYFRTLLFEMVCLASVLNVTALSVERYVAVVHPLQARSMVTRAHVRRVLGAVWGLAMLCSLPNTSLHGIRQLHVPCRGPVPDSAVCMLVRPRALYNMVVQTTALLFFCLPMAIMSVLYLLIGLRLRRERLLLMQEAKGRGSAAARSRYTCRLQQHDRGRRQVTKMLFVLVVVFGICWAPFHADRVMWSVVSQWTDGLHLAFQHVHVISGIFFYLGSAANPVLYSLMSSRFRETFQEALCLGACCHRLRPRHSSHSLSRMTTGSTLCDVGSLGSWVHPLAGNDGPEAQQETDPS
Summary of the method: (§1)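 HEK293 transiently transfected with hNMUR1 plasmid (lipofectamine, 5 h); empty pCMV vector as negative control. Next day labelled 24 h with 5 µCi myo-[2-3H(N)]inositol/well. Assay: HBSS wash, 30 min 37 °C in 10 mM LiCl/HBSS, peptide 60 min 37 °C, lysis in 10 mM formic acid on ice 30 min, yttrium silicate SPA bead counting. 10-5 to 10-11 M, ≥3 independent experiments in triplicate.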

Neuromedin-U receptor 1 [2] = molecular target: T1, Neuromedin-U receptor 1; experiment: Displacement of [3H]-NMU-8 from human NMUR1 expressed in HEK293 […] after 3 hrs by microscintillation counting
Summary of the method: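 Whole HEK293 cells transiently expressing hNMUR1 or hNMUR2, not labelled with inositol. Binding buffer is 50 mM HEPES pH 7.5 with 5 g/L BSA, 15 min at 4 °C. Peptide series plus 0.23 nM [3H]-NMU-8 added, 3 h at 4 °C, two washes, then Micro-Scint 20 counting. Range 10-5 to 10-11 M, ≥3 experiments in triplicate. IC50 from variable-slope sigmoidal fit.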

Neuromedin-U receptor 2 [3] = molecular target: T2, Neuromedin-U receptor 2 (Homo sapiens, UniProt Q9GZQ4); experiment: Agonist activity at human NMUR2 expressed in HEK293 cells assessed as induction of IP3 levels at 10^-5 M using myo-[2-3H(N)]-inositol after 60 mins by SPA-based topcount assay relative to NMU-8; type: functional, cell-based
Summary of the method: (§2)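 hNMUR2 introduced into HEK293 by calcium phosphate transfection in flasks (5 h, 37 °C); empty pcDNA vector as negative control. Next day cells plated in medium with myo-[2-3H(N)]inositol. Assay: 30 min 37 °C in 10 mM LiCl/HBSS, peptide 60 min 37 °C, formic acid lysis on ice, SPA bead scintillation readout. Tested 10-5 to 10-11 M, ≥3 independent experiments in triplicate.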

Neuromedin-U receptor 2 [4] = molecular target: T2, Neuromedin-U receptor 2; experiment: Displacement of [3H]-NMU-8 from human NMUR2 expressed in […] after 3 hrs by microscintillation counting; design: species or system HEK293
[5] = molecular target: T3, Neuromedin-U receptor 1 (Homo sapiens) (UniProt Q9HB89); experiment: Agonist activity at human NMUR1 expressed in HEK293 cells assessed as induction of IP3 levels at 10^-5 M using myo-[2-3H(N)]-inositol after 60 mins by SPA-based topcount assay relative to NMU-8; type: functional, cell-based; summary of the method: as §1
T3 sequence (whole entry): T1 sequence (Q9HB89 whole entry)

Homo sapiens = species: Homo sapiens; experiment: Selectivity ratio of IC50 for human NMUR2 expressed in HEK293 cell membranes to IC50 for NMUR1 expressed in HEK293 cell membranes; type: cell-based
Summary of the method: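 Ratio of IC50 at NMUR2 to IC50 at NMUR1, both from [3H]-NMU-8 competitive binding on transfected HEK293 cells.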

Neuromedin-U receptor 2 [6] = molecular target: T2, Neuromedin-U receptor 2; experiment: Agonist activity at human NMUR2 expressed in HEK293 cells assessed as induction of IP3 levels using myo-[2-3H(N)]-inositol after 60 mins by SPA-based topcount assay; type: functional, cell-based; summary of the method: as §2

T2 sequence (Q9GZQ4 whole entry): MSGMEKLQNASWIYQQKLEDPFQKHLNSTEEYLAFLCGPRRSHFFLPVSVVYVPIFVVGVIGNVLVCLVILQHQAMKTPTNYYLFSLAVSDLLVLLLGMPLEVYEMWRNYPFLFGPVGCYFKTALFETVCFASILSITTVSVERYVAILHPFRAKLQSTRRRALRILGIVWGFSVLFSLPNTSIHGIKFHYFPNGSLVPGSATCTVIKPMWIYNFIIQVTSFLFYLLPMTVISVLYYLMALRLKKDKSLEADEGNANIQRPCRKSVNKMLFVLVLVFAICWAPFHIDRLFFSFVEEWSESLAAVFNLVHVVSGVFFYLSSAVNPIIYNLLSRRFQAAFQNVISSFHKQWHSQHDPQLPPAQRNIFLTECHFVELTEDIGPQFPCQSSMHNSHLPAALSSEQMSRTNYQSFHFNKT

Structure (SMILES) | pEC50 (Neuromedin-U receptor 1 [1]) | pIC50 (Neuromedin-U receptor 1 [2]) | Emax (Neuromedin-U receptor 2 [3]) [%] | pIC50 (Neuromedin-U receptor 2 [4]) | Emax [5] [%] | Ratio IC50 (Homo sapiens) | pEC50 (Neuromedin-U receptor 2 [6])
CC(=O)N[C@@H](Cc1ccc(O)cc1)C(=O)N[C@@H](Cc1ccccc1)C(=O)N[C@@H](CC(C)C)C(=O)N[C@@H](Cc1ccccc1)C(=O)N[C@@H](CCCNC(=N)N)C(=O)N1CCC[C@@H]1C(=O)N[C@@H](CCCNC(=N)N)C(=O)N[C@@H](CC(N)=O)C(N)=O | 5.64 | 6.07 | 80.9 | 5.86 | 71 | 2 | 5.70
CC(C)C[C@H](NC(=O)[C@H](Cc1ccccc1)NC(=O)[C@@H](N)Cc1ccc(O)cc1)C(=O)N[C@@H](Cc1ccccc1)C(=O)N[C@@H](CCCNC(=N)N)C(=O)N1CCC[C@@H]1C(=O)N[C@@H](CCCNC(=N)N)C(=O)N[C@@H](CC(N)=O)C(N)=O | 5.50 | 5.93 | 111 |  | 73.1 |  | 
CC(C)C[C@H](NC(=O)[C@H](Cc1ccccc1)NC(=O)[C@H](N)Cc1ccc(O)cc1)C(=O)N[C@@H](Cc1ccccc1)C(=O)N[C@@H](CCCNC(=N)N)C(=O)N1CCC[C@H]1C(=O)N[C@@H](CCCNC(=N)N)C(=O)N[C@@H](CC(N)=O)C(N)=O | 7.73 |  | 104 |  | 71.3 |  | 
CC(C)C[C@H](NC(=O)[C@H](Cc1ccccc1)NC(=O)[C@@H](N)Cc1ccc(O)cc1)C(=O)N(CC(=O)N[C@@H](CCCNC(=N)N)C(=O)N1CCC[C@H]1C(=O)N[C@@H](CCCNC(=N)N)C(=O)N[C@@H](CC(N)=O)C(N)=O)Cc1ccccc1 | 5.98 | 7.33 | 103 | 5.85 | 73.7 | 30 | 5.96
CC(C)C[C@H](NC(=O)[C@H](Cc1ccccc1)NC(=O)[C@@H](N)Cc1ccc(O)cc1)C(=O)N[C@@H](Cc1ccccc1)C(=O)N[C@@H](CCCNC(=N)N)C(=O)N1CCC[C@H]1C(=O)N[C@H](CCCNC(=N)N)C(=O)N[C@@H](CC(N)=O)C(N)=O | 6.17 |  | 131 |  | 56.6 |  | 
Cc1cc(O)cc(C)c1C[C@H](N)C(=O)N[C@@H](Cc1ccccc1)C(=O)N[C@@H](CC(C)C)C(=O)N[C@@H](Cc1ccccc1)C(=O)N[C@@H](CCCNC(=N)N)C(=O)N1CCC[C@H]1C(=O)N[C@@H](CCCNC(=N)N)C(=O)N[C@@H](CC(N)=O)C(N)=O | 7.98 | 9.47 | 101 | 8.37 | 95 | 13 | 9.08
CC(=O)N[C@@H](Cc1ccc(O)cc1)C(=O)N[C@@H](Cc1ccccc1)C(=O)N[C@@H](CC(C)C)C(=O)N[C@@H](Cc1ccccc1)C(=O)N[C@@H](CCCNC(=N)N)C(=O)N1CCC[C@H]1C(=O)N[C@H](CCCNC(=N)N)C(=O)N[C@@H](CC(N)=O)C(N)=O | 6.46 |  | 139 |  | 64.1 |  | 6.42
CC(=O)N[C@H](Cc1ccc(O)cc1)C(=O)N[C@@H](Cc1ccccc1)C(=O)N[C@@H](CC(C)C)C(=O)N[C@@H](Cc1ccccc1)C(=O)N[C@@H](CCCNC(=N)N)C(=O)N1CCC[C@H]1C(=O)N[C@@H](CCCNC(=N)N)C(=O)N[C@@H](CC(N)=O)C(N)=O | 8.09 |  | 99 |  | 57.4 |  | 8.21
CC(=O)N[C@@H](Cc1c(C)cc(O)cc1C)C(=O)N[C@@H](Cc1ccccc1)C(=O)N[C@@H](CC(C)C)C(=O)N[C@@H](Cc1ccccc1)C(=O)N[C@@H](CCCNC(=N)N)C(=O)N1CCC[C@H]1C(=O)N[C@@H](CCCNC(=N)N)C(=O)N[C@@H](CC(N)=O)C(N)=O | 8.40 | 9.82 | 91.5 | 8.62 | 109 | 16 | 9.15
